The source of these data is ChEMBL document CHEMBL1122348, “(E)-3-(4-Oxo-4H-quinazolin-3-yl)-2-propenoic acids, a new series of antiallergy agents” (1983).

Calls of active or inactive are those of the source. The calls are words filed in the database; no cut-off is given here.

For test [1], the system named is Rattus norvegicus. The test can be described thus: Anti-allergy activity test in rat passive cutaneous anaphylaxis (PCA) test at 16 mg/kg administered intraperitoneally. Conditions: ip, route intraperitoneal. The format is functional. The method in brief:
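Rats given the compound intraperitoneally at 16 mg/kg in the passive cutaneous anaphylaxis model. The read-out is percent inhibition of the cutaneous anaphylactic response, and some entries carry p values.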

The subject of test [2] is Rattus norvegicus. The test is described as follows: Tested for antiallergy activity in rat passive cutaneous anaphylaxis (PCA) test at 32 mg/kg administered perorally; pretreatment time is 30 min. Conditions: route oral. The test is classed as functional.
In test [3] the test system is Rattus norvegicus. The test is described as follows: Tested for antiallergy activity in rat passive cutaneous anaphylaxis (PCA) test at 32 mg/kg administered perorally. The format is functional. The settings on record: route oral.
Test [4] concerns Rattus norvegicus. The test can be described thus: Tested for antiallergy activity in rat passive cutaneous anaphylaxis (PCA) test at 32 mg/kg administered perorally; 10 min pretreatment time. The format is functional. Conditions: route oral.
The subject of test [5] is Rattus norvegicus. The test is described as follows: Tested for antiallergy activity in rat passive cutaneous anaphylaxis (PCA) test at 32 mg/kg administered perorally; 30 minute pretreatment time. The test is classed as functional. Conditions: route oral.
In test [6] the test system is Rattus norvegicus. The test can be described thus: Tested for antiallergy activity in rat passive cutaneous anaphylaxis (PCA) test at 32 mg/kg administered perorally; In active. The test is classed as functional, organism-based. The arrangement: dose 32 mg/kg.
The test system of test [7] is Rattus norvegicus. The test can be described thus: Percentage inhibition at 8 mg/kg administered intraperitoneally in rat passive cutaneous anaphylaxis (PCA) test, p<0.001. The test is classed as functional. The settings on record: ip, route intraperitoneal.
Test [8] relates to Rattus norvegicus. The test can be described thus: Inhibitory dose administered perorally against anaphylactic bronchospasm in passively sensitized rats. The settings on record: Bronchiole, po, read-out: ID50. The test is classed as functional.

As usually defined, the inhibition in vivo is the share of the control response that was lost under treatment. As for `COc1cc2ncn(/C=C/C(=O)O)c(=O)c2cc1OC`, the inhibition in vivo at 16 mg/kg in the test on Rattus norvegicus [1] stood at 88%.
`COC(=O)/C=C/n1cnc2ccc(OC(C)C)cc2c1=O` yielded an inhibition in vivo at 16 mg/kg with Rattus norvegicus [1] of 46%.
Same read-out and setting: as for `CS(=O)(=O)c1ccc2ncn(/C=C/C(=O)O)c(=O)c2c1`, the figure is 70%; as for `O=C(O)/C=C/n1cnc2ccc(O)cc2c1=O`, 56%.
Take `COc1cccc2c(=O)n(/C=C/C(=O)O)cnc12`: the inhibition in vivo at 32 mg/kg in the test on Rattus norvegicus [2] was determined as 45%. In addition, 16 mg/kg produced 82% inhibition in vivo in the test on Rattus norvegicus [1].
For `CSc1ccc2c(c1)C(=O)N(/C=C/C(=O)O)CN2`, at 16 mg/kg the inhibition in vivo with Rattus norvegicus [1] was 53%.
Take `CC(C)Sc1ccc2ncn(/C=C/C(=O)O)c(=O)c2c1`: the inhibition in vivo at 16 mg/kg in the test with Rattus norvegicus [1] was 59%. The compound also displayed an inhibition in vivo at 32 mg/kg with Rattus norvegicus [3] of 56%.
Taken in the same sequence, the figures for `COc1ccc2ncn(/C=C/C(=O)O)c(=O)c2c1` were 49% and 23%.
Take `CSc1ccc2ncn(/C=C\C(=O)O)c(=O)c2c1`: the inhibition in vivo at 16 mg/kg in the test with Rattus norvegicus [1] is 11%.
Consider `O=C(O)/C=C/n1cnc2ccc(C3CC3)cc2c1=O`, for which, in the test on Rattus norvegicus [4], the inhibition in vivo at 32 mg/kg worked out at 81%. Besides, the inhibition in vivo at 16 mg/kg with Rattus norvegicus [1] came to 100%.
Turning to `CSc1ccc2ncn(CCC(=O)O)c(=O)c2c1`, at 16 mg/kg the inhibition in vivo in the test with Rattus norvegicus [1] was 14%.
With `COc1cc(OC)c2ncn(/C=C/C(=O)O)c(=O)c2c1`, in the test with Rattus norvegicus [5], the inhibition in vivo at 32 mg/kg was 31%. In the test with Rattus norvegicus [1], this compound had an inhibition in vivo at 16 mg/kg of 81%.
In the test with Rattus norvegicus [1], `CSc1ccc2ncn(/C(C)=C/C(=O)O)c(=O)c2c1` gave an inhibition in vivo at 16 mg/kg of 9%.
In the test with Rattus norvegicus [1], `O=C(O)/C=C/n1cnc2ccc(OCCO)cc2c1=O` displayed an inhibition in vivo at 16 mg/kg of 67%. For the same compound, at 32 mg/kg the inhibition in vivo in the test with Rattus norvegicus [3] was 80%.
Compound `CCN(CC)CCOc1ccc2ncn(/C=C/C(=O)O)c(=O)c2c1` came in with an inhibition in vivo at 16 mg/kg with Rattus norvegicus [1] of 16%. In addition, the inhibition entry with Rattus norvegicus [6] is “inactive”.
Turning to `O=C(O)/C=C/n1cnc2ccc(Cl)cc2c1=O`, the inhibition in vivo at 16 mg/kg in the test with Rattus norvegicus [1] turned out to be 79%. The same compound registered an inhibition in vivo at 32 mg/kg with Rattus norvegicus [3] of 49%.
Compound `O=C(O)/C=C/n1cnc2ccccc2c1=O` yielded an inhibition in vivo at 32 mg/kg in the test with Rattus norvegicus [3] of 55%.
In the test on Rattus norvegicus [1], `CC(C)Oc1ccc2ncn(/C=C/C(=O)O)c(=O)c2c1` had an inhibition in vivo at 16 mg/kg of 87%. At 32 mg/kg the inhibition in vivo in the test on Rattus norvegicus [3] was 70%.
`Cc1cc(C)c2ncn(/C=C/C(=O)O)c(=O)c2c1`: in the test on Rattus norvegicus [1], the inhibition in vivo at 16 mg/kg came out at 82%. The inhibition in vivo at 32 mg/kg in the test with Rattus norvegicus [3] came out at 70%.
With `CC(C)c1cc(C(C)C)c2ncn(/C=C/C(=O)O)c(=O)c2c1`, the inhibition in vivo at 16 mg/kg in the test on Rattus norvegicus [1] turned out to be 70%. Besides, the inhibition in vivo at 32 mg/kg with Rattus norvegicus [3] was found to be 91%.
With `C[S+]([O-])c1ccc2ncn(/C=C/C(=O)O)c(=O)c2c1` (stereo not drawn), the inhibition in vivo at 16 mg/kg in the test on Rattus norvegicus [1] amounted to 89%. Further, 32 mg/kg produced 48% inhibition in vivo with Rattus norvegicus [3].
Compound `O=C(O)c1cc(=O)c2c(OCC(O)COc3cccc4oc(C(=O)O)cc(=O)c34)cccc2o1` [CROMOLYN SODIUM] yielded an inhibition in vivo at 32 mg/kg in the test with Rattus norvegicus [3] of 18%. The inhibition in vivo at 8 mg/kg with Rattus norvegicus [7] stood at 46%.
In the case of `Cc1nc2ccc(C3CC3)cc2c(=O)n1/C=C/C(=O)O`, at 16 mg/kg the inhibition in vivo in the test on Rattus norvegicus [1] was 39%.
For `CC(C)c1ccc2ncn(/C=C/C(=O)O)c(=O)c2c1`, the ED50 in the test with Rattus norvegicus [8] was 0.05 mg/kg. The inhibition in vivo at 16 mg/kg in the test with Rattus norvegicus [1] is 100%. In the test with Rattus norvegicus [3], this compound returned an inhibition in vivo at 32 mg/kg of 89%.
The compound `COC(=O)/C=C/n1cnc2ccc(SC)cc2c1=O` returned an inhibition in vivo at 16 mg/kg with Rattus norvegicus [1] of 39%.
On to `CSc1ccc2ncn(/C=C/C(=O)O)c(=O)c2c1` [TIACRILAST], for which, in the test with Rattus norvegicus [8], the ED50 was found to be 0.02 mg/kg. The inhibition in vivo at 16 mg/kg in the test with Rattus norvegicus [1] came out at 87%. In the test with Rattus norvegicus [3], this compound came in with an inhibition in vivo at 32 mg/kg of 75%.
